Assay [1] in a line: Inhibition of [3H]epibatidine binding at the alpha beta nicotinic AChR in male rat cerebral cortex. It counts as tissue-based.
The species named for assay [2] is Mus musculus. Kind of assay: Compound was tested for inhibition of antinociceptive effect of nicotine in mice by hotplate assay; NA=Inactive. It counts as functional, organism-based. Put shortly:
(§1)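 Antagonism was tested in male ICR mice given test agent sc, measuring blockade of nicotine-induced antinociception in tail-flick or hot-plate tests. Potency is expressed as AD50 in mg/kg with confidence limits.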

For assay [3], the species on record is Mus musculus. As to the kind of experiment: Compound was tested for inhibition of antinociceptive effect of nicotine in mice by tail-flick assay; NA=Inactive. It counts as functional, organism-based. Summed up: as §1
For assay [4], the system named is Mus musculus. Kind of assay: Compound at 10 mg/Kg was tested for antinociception in mice by hotplate assay. The assay is classed as functional. Put shortly: (§2)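 Male ICR mice were given test agent and assessed for antinociception by tail-flick or hot-plate. Results are expressed as ED50 in mg/kg with confidence limits, or as percent effect at a single stated mg/kg dose.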

For assay [5], the system named is Mus musculus. Kind of assay: Compound at 10 mg/Kg was tested for hypothermia in mice. The assay is classed as functional. Summed up: (§3)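 Male ICR mice were dosed and body temperature or locomotor activity was recorded. Values are ED50 in mg/kg with confidence limits, or the effect (change in °C for temperature) at a single stated mg/kg dose.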
Assay [6] has as its system Mus musculus. Kind of assay: Compound at 10 mg/Kg was tested for antinociception in mice by tail-flick assay. The assay is classed as functional. Summed up:
as §2
In general terms: Thermal pain tests record how soon the animal reacts.

Assay [7] has as its system Mus musculus. Kind of assay: Compound at 15 mg/Kg was tested for antinociception in mice by tail-flick assay. The assay is classed as functional. Summed up:
as §2

For assay [8], the species on record is Mus musculus. As to the kind of experiment: Effective dose for hypomotility in mice was determined. It counts as functional. Summed up: as §3
Assay [9] concerns Mus musculus. Kind of assay: Compound at 15 mg/Kg was tested for antinociception in mice by hotplate assay. The assay is classed as functional. Summed up:
as §2

The species entered for assay [10] is Mus musculus. As to the kind of experiment: Compound was tested to block the antinociceptive effect of nicotine in mice by hotplate assay. It counts as functional. Summed up:
as §1

Assay [11] is filed under the species Mus musculus. Kind of assay: Compound was tested to block the antinociceptive effect of nicotine in mice by tail-flick assay. It counts as functional. Put shortly:
as §1

The species named for assay [12] is Mus musculus. As to the kind of experiment: Effective dose for hypothermia in mice was determined.
The species named for assay [13] is Mus musculus. As to the kind of experiment: Effective dose for antinociception in mice was determined by hotplate assay.
The species named for assay [14] is Mus musculus. As to the kind of experiment: Effective dose for antinociception in mice was determined by tail-flick assay.

pKi: −log10 of the molar value. Calls of active or inactive are those of the source. No cut-off for these calls is given here.

For orientation: pKi means the negative decadic logarithm of the Ki, by convention in mol/L. As a reminder, the ED50 is the dose at which the effect has come halfway, by size or by number of responders.

As for `Fc1ccc(C2CC3CCC2N3)cn1` (configuration not stated), in [1], the pKi was 10.57.
Turning to `Nc1ncc(C2CC3CCC2N3)cc1-c1ccccc1` (configuration not stated), the AD50 entry in assay [2] and in assay [3] was “inactive” each time. For the same compound, the Effect in assay [4] is reported as 15%; in assay [6], 2%. Moreover, in [5], the Temperature is -0.5 °C. In [1], this compound showed a negative-log Ki (pKi) of 9.48.
On to `Fc1ncc(C2CC3CCC2N3)cc1-c1ccccc1` (racemic), for which the Effect was determined as 3% in [7] and 4% in assay [9]. The compound further gave a 50% effective dose (ED50) in assay [8] of 4.7 mg/kg. For the same compound, the Temperature in assay [5] was -0.5 °C. Also, the AD50 stood at 1.2 mg/kg in assay [10] and 0.5 mg/kg in assay [11].
On to `CN1CCC[C@H]1c1cccnc1` [NICOTINE], for which the 50% effective dose (ED50) in assay [12] is 0.004 mg/kg; in [8], 0.5 mg/kg; in assay [13], 0.004 mg/kg; in [14] it was 0.006 mg/kg.
As for `CN(C)c1ncc(C2CC3CCC2N3)cc1-c1ccccc1` (configuration not stated), the pKi in assay [1] is 7.24.
With `Fc1ncc(C2CC3CCC2N3)cc1-c1ccccc1` (single isomer, unassigned; (+)), the results for the Effect in assay [7] and in assay [9] were 7% and 8%, respectively. Moreover, in assay [5], the Temperature is -0.4 °C. The figures for the AD50 in assay [10] and in [11] were 2.4 mg/kg and 1 mg/kg, respectively. In [1], this compound gave a pKi of 9.62.
On to `Clc1ncc(C2CC3CCC2N3)cc1-c1ccccc1` (configuration not stated), for which the negative-log Ki (pKi) in assay [1] is 10.68.
The same measure, in the same setting: in the case of `Nc1ccc(C2CC3CCC2N3)cn1` (configuration not stated) it was 8.89.
On to `Fc1ncc(C2CC3CCC2N3)cc1-c1ccccc1` (stereo in doubt; (-)-5a), for which the Effect was 5% in assay [7] and 10% in assay [9]. Further, in assay [5], the Temperature was -0.8 °C. The AD50 in assay [10] worked out at 0.7 mg/kg; in assay [11], 0.08 mg/kg. For the same compound, the negative-log Ki (pKi) in [1] was 9.59.

The values are drawn from ChEMBL document CHEMBL1134279, “Synthesis, nicotinic acetylcholine receptor binding, and antinociceptive properties of 2-exo-2-(2'-substituted-3'-phenyl-5'-pyridinyl)-7-azabicyclo[2.2.1]heptanes. Novel nicotinic antagonist” (J Med Chem, 2001).
